Assay outcomes (PubChem BioAssay)
Shown are actives, neighbours in structure and some others; about 2.2% of the full set was active somewhere.
FLuc inhib CS = inhibits firefly luciferase, flagging false hits in luciferase inhibition screens | ATPLite firefly luciferase biochemical luminescence, 10 min | inhibition, % at 10 µM | 200,000 compounds, 1.5% hits;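 active = inhibition above about 50% when tested at 10 µM, limit read from the data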
Target sequence (P08659 whole entry, looked up): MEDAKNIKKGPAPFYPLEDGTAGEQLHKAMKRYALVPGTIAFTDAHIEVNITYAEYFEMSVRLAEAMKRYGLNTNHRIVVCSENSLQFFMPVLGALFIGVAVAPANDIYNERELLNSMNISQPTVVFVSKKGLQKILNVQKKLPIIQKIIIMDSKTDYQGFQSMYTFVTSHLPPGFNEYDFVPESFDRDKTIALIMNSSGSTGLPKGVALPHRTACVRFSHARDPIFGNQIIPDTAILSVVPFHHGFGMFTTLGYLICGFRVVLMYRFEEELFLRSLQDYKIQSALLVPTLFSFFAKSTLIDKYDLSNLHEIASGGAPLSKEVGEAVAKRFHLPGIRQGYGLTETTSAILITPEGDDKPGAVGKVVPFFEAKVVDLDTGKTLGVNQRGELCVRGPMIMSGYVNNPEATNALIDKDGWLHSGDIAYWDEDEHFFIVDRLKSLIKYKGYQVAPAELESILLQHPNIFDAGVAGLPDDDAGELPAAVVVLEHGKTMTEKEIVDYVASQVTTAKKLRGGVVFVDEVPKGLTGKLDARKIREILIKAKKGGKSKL
FLuc stim CS = firefly luciferase counter-screen for stimulation assays. ATPlite luciferase biochemical, luminescence, 10 min; 0 = ATP-free wells, 1 = DMSO control. 200,000 tested, under 10 active. P08659. activation factor at 10 µM. AID 1027;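 active = luciferase activation factor, scaled between plate controls, of at least 2 with compound at 10 µM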
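Material: Luciferase/luciferin reagent mix | Doses: Test compounds dosed from 2 mM stocks in 100% DMSO | Timing: 10 min incubation after luciferase reagent addition, room temperature | Measured by: Luminescence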
STAT3 blocker = reduces IL-6 driven STAT3 reporter signal; inhibition, % at 5.5 µM; 190,000 compounds, 0.89% hits; U3A cells, IL-6 STAT3-luciferase reporter, luminescence; host cell line lacks STAT1;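 active = inhibition above the mean inhibition across all screened compounds plus 3 SD, cut at about 44% in these data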
PPC-1+TRAIL kill = kills PPC-1 cancer cells in the presence of TRAIL; PPC-1 cells + TRAIL, ATPLite viability luminescence; cell killing (% activity), % at 4 µM or 5 µM; 220,000 compounds, 0.41% hits;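 active = cell killing above 50% in the first pass at 4 µM, then a duplicate retest at 5 µM averaging 50% or more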
HSP90 inh = inhibitors of HSP90 luciferase refolding in rabbit reticulocyte lysate | inhibition, % at 5.6 µM | AID 1789 | 290,000 compounds, 0.91% hits | luciferase refolding luminescence, 3 h;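 active = inhibition above the screen-wide mean plus 3 SD, computed separately per campaign, cut at about 16% in these data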;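 also: inhibitors lower the luminescence because luciferase stays unfolded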
TRAIL sens C8 = caspase-8 TRAIL sensitization | NB7+C8 cells + TRAIL, ATPlite viability luminescence | inhibition (viability loss, TRAIL sensitization), % at 10 µM | 360,000 compounds, 1% hits;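 active = compounds causing at least 50% loss of cell viability in the single-dose screen, relative to plate controls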
Each line names hits and unclear results; the compound was inactive in the other large screens.

COc1cc(NC(=O)Nc2nc(C(N)Cc3ccc(C(F)(F)F)cc3)cs2)cc(OC)c1OC (configuration not stated)	TRAIL sens C8 53 (no result: FLuc inhib CS, FLuc stim CS, STAT3 blocker, PPC-1+TRAIL kill, HSP90 inh)
Cc1onc(-c2c(F)cccc2Cl)c1C(=O)ONC(=O)c1ccccc1	none (no result: FLuc inhib CS, FLuc stim CS, STAT3 blocker)
CCOC(=O)CCCCCC(=O)Nc1ccc2c(c1)C(=O)N([C@H](C)CO)C[C@@H](C)[C@@H](CN(C)C(=O)CCC(F)(F)F)OCCCC[C@H](C)O2	none (no result: FLuc inhib CS, FLuc stim CS, STAT3 blocker, PPC-1+TRAIL kill, HSP90 inh)
COc1ccc(C2C(O)C(c3c[nH]c4ccccc34)=NN2C(=O)CCl)cc1 (configuration not stated)	TRAIL sens C8 95.6 (no result: FLuc inhib CS, FLuc stim CS, STAT3 blocker, PPC-1+TRAIL kill)
COc1ccc(/C=C2\Cc3ccccc3C2=O)cc1OC	none (no result: FLuc inhib CS, FLuc stim CS, STAT3 blocker)
COc1ccc(-c2cc(C(=O)N/N=C/c3cccnc3)c3ccccc3n2)cc1	TRAIL sens C8 54.1 (no result: FLuc inhib CS, FLuc stim CS, STAT3 blocker, PPC-1+TRAIL kill)
CC1(C2CCC3C4CCC5CC6(CCC5(C)C4C(=O)CC32C)OCCO6)OCCO1 (configuration not stated)	none (no result: FLuc inhib CS, FLuc stim CS, STAT3 blocker, PPC-1+TRAIL kill, HSP90 inh)
Cc1cc2c(cc1C)C(c1ccccc1Br)CC(=O)N2 (configuration not stated)	PPC-1+TRAIL kill 53.7
Cc1nc(NC(=S)NC(=O)c2cccs2)ccc1Br	FLuc inhib CS 58
O=C(c1ccc(NC(=O)C2(c3ccccc3)CCCC2)cc1)N1CCOCC1	none (no result: FLuc inhib CS, FLuc stim CS, STAT3 blocker)
O=C(Nc1nc2ccc(Cl)cc2s1)c1cccc(N2C(=O)CCC2=O)c1	none (no result: FLuc inhib CS, FLuc stim CS, STAT3 blocker, PPC-1+TRAIL kill, HSP90 inh)
Cc1ccc(NC(=O)c2ccc3ccccc3n2)nc1	FLuc inhib CS 73.1
Cc1cc(/C=N/Nc2ccc([N+](=O)[O-])cn2)c(C)n1-c1ccccc1	HSP90 inh 16.3
CC(=O)c1cc(C)c(OC(=O)c2ccccc2)c(C)c1	none (no result: FLuc inhib CS, FLuc stim CS, STAT3 blocker, PPC-1+TRAIL kill, HSP90 inh)
Cc1ccc(C(=O)c2cc3ccccc3o2)cc1	FLuc inhib CS 56.7
N/C(CS(=O)(=O)c1ccccn1)=N\OC(=O)c1ccc(Cl)cc1	none (no result: FLuc inhib CS, FLuc stim CS, STAT3 blocker)
Cc1ccc(S(=O)(=O)Oc2ccc(/C=N/NC(=O)c3nn(C)cc3Cl)cc2)cc1	none
CCC(C)[C@H](NC(=O)[C@H](Cc1ccccc1)n1c(=O)[nH]c2ccccc2c1=O)C(=O)NCC1CCC(C(=O)O)CC1 (some centres not stated)	none (no result: FLuc inhib CS, FLuc stim CS, STAT3 blocker, PPC-1+TRAIL kill)
N/C(=N\OC(=O)c1ccc(Cl)cc1[N+](=O)[O-])c1ccccn1	none (no result: FLuc inhib CS, FLuc stim CS, STAT3 blocker, PPC-1+TRAIL kill)
O=C(Nc1nc(=S)ss1)c1c(F)cccc1F	none
O=C(N/N=C/c1ccc2c(c1)OCO2)c1ccc2ccccc2n1	FLuc inhib CS 67
Cc1nn(Cc2ccc(C(=O)Nc3nc4c(C)cccc4s3)o2)c(C)c1Br	none
CCc1sc(C(=O)Nc2cccnc2)cc1Br	none (no result: FLuc inhib CS, FLuc stim CS, STAT3 blocker, PPC-1+TRAIL kill)
Cc1ccc(/C=N/Nc2nc3ccccc3[nH]2)s1	FLuc inhib CS 72
O=C(N/N=C/c1c[nH]c2ccccc12)c1ccc2c(c1)OCCO2	TRAIL sens C8 76 (no result: FLuc inhib CS, FLuc stim CS, STAT3 blocker)
OC[C@H]1O[C@@H](n2cnc3c(NC4CCCC4)ncnc32)[C@H](O)[C@@H]1O	none
O=C(OCc1cnc(Cl)s1)c1ccccc1Cl	none
CCNC(=S)NNC(=O)c1cc(C)nc2ccccc12	none
CC(C)N1CCN(Cc2ccsc2)CC1CCO (configuration not stated)	none
Cn1ccc(C(=O)Nc2ccc3c(c2)OCCO3)n1	none (no result: FLuc inhib CS, FLuc stim CS, STAT3 blocker, PPC-1+TRAIL kill)
COc1ccc2nc(NC(=S)NC(=O)c3ccco3)sc2c1	FLuc inhib CS 76, TRAIL sens C8 72
CCc1nc2ccc(C(=O)Nc3cccc(OCC(=O)N(C)C)c3)cn2c1N(C)C(=O)c1cccc(OC)c1	none (no result: FLuc inhib CS, FLuc stim CS, STAT3 blocker, PPC-1+TRAIL kill, HSP90 inh)
FC(F)(F)Oc1ccc(Nc2nc(N3CCOCC3)nc(N3CCOCC3)n2)cc1	none (no result: FLuc inhib CS, FLuc stim CS, STAT3 blocker, PPC-1+TRAIL kill)
CCN(CC(=O)Nc1ccccc1C(F)(F)F)C(=O)CCS(=O)(=O)c1ccc(Cl)cc1	none (no result: FLuc inhib CS, FLuc stim CS, STAT3 blocker, PPC-1+TRAIL kill, HSP90 inh)
CCn1cc(Cl)c(C(=O)Nc2ccc3c(c2)OCCO3)n1	FLuc inhib CS 74, TRAIL sens C8 52
COc1cccc(/C=N/Nc2ccc(C(=O)O)cc2)c1O	FLuc inhib CS 83.4, STAT3 blocker 100.1, HSP90 inh 95.2, TRAIL sens C8 55.9
O=C(CNC(=O)c1cccs1)c1ccc(F)cc1	FLuc inhib CS 51.9
CCN(CC)CCCNc1ccc(-c2nnc(-c3ccc(OCC(C)C)cc3)o2)cn1	TRAIL sens C8 86.6 (no result: FLuc inhib CS, FLuc stim CS, STAT3 blocker, PPC-1+TRAIL kill)
Nc1ccn(C2CSC(CO)O2)c(=O)n1 (configuration not stated)	none (no result: FLuc inhib CS, FLuc stim CS, STAT3 blocker, PPC-1+TRAIL kill, HSP90 inh)
NC(=O)c1ccccc1NC(=O)/C=C/c1c(Cl)cccc1Cl	none
O=C(COc1ccc(/C=N/NC(=O)c2cc3ccccc3o2)cc1Br)Nc1ccccc1	TRAIL sens C8 59.1
CC(NCc1ccccc1)c1ccccc1O (configuration not stated)	none (no result: FLuc inhib CS, FLuc stim CS, STAT3 blocker)
CCC(=O)c1ccc(OCC(=O)OCC(=O)N2CCCc3ccccc32)cc1	TRAIL sens C8 88.0 (no result: FLuc inhib CS, FLuc stim CS, STAT3 blocker, PPC-1+TRAIL kill, HSP90 inh)
CCn1cc(Cl)c(C(=O)Nc2cccc(C(F)(F)F)c2)n1	none
